High-throughput results deposited in PubChem by SRMLSC.
The entries come from a sample that favours hits as a whole.
bCat KO growth: beta-catenin-lacking colon tumor cell growth suppression; HCT116 beta-catenin knockout viability, CellTiter-Glo, 60 h; hits give low values; viability, % at 10 µM; 140,000 compounds, 1.5% hits;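 active = viability at or under a set limit, the compound median less 4 SD, cut at about 6% in these data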;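 also: 0% = Hyamine 1622 control at 20 µM and 100% = untreated cell control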
HCT116 PTEN-null: suppresses growth of cells with PTEN deletion | HCT116 PTEN-null viability, CellTiter-Glo, 60 h; hits give low values | viability, % at 10 µM | 140,000 compounds, 1.2% hits;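 active = viability at or below a set limit, 4 SD under the median of all tested compounds, cut at about 3.7% in these data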;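 also: PTEN knockout HCT116 line with beta catenin targeted HCT116 as companion control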
H69AR growth 86K: growth inhibitors of human H69AR lung tumor cells; H69AR lung tumor viability, ATP luminescence, 72 h; hits give low values; viability, % at 10 µM; 85,000 compounds, 6% hits; AID 598;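 active = viability at or below 40%; inactive = viability above 40%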;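 also: multidrug resistant small cell line overexpressing MRP-1 efflux transporter; 100% = mean luminescence of untreated control wells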
Lung fibro prol: blocks proliferation of human lung fibroblasts. AID 719. viability, % at 10 µM. 85,000 compounds, 1.1% hits. LL 47 human lung fibroblast viability, ATP luminescence; hits give low values;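 active = viability at or below 50% in the single dose screen; inactive = viability above 50%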;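 also: compound exposure lasted 72 h before the ATP readout; 100% = median luminescence of untreated cell-only wells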
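Times – overnight cell rest, 72 h compound treatment at 37 °C · Test system – human lung fibroblast line LL 47, low passage · Amount – 1,150 cells in each well · Controls – cell-only wells, no compound · Doses – 0.1% DMSO in all compound wells · Measured by – CellTiter-Glo luminescence · Buffer or medium – IMEM plus 15% FBS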
HUVEC prolif 384: human endothelial cell proliferation inhibition; HUVEC proliferation, CellTiter-Glo luminescence, 72 h; hits give low values; AID 648; 86,000 compounds, 1.1% hits; viability, % at 10 µM (by protocol);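 active = viability at or below 30%; inactive = viability above 30%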;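 also: 100% = median luminescence of DMSO-only cell control wells on each plate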
* marks the source's active call; other numbers are inactive results; · = not tested or not shown.

SMILES	bCat KO growth	HCT116 PTEN-null	H69AR growth 86K	Lung fibro prol	HUVEC prolif 384
O=C(NC(=S)Nc1ccc(S(=O)(=O)NC2CCCCC2)cc1)c1cccs1	87	79	·	·	·
CN(C)Cc1ccccc1COc1ccccc1	94	88	·	·	·
O=c1[nH]c2ccccc2c2nc3ccccn3c12	72	72	35*	90	89
COc1ccc(-c2c3c(=O)n(C)c(=O)n(C)c3cn2C2CCCCC2)cc1	37	51	20*	84	86
COCCOC(=O)c1c(NC(=O)CN2CCCc3ccccc32)sc(C(N)=O)c1C	89	83	·	·	·
CCC(Sc1nc2cc3c(cc2c(=O)n1Cc1ccco1)OCO3)C(=O)Nc1cccc(OC)c1 (stereo unspecified)	1.7*	1.7*	11*	36*	4.1*
CCSc1nc(-c2ccccc2)c2cc(Cl)ccc2n1	84	85	·	·	·
COc1ccc(Cl)cc1NC(=O)c1cccc(NC(=O)CCC(=O)O)c1	82	102	·	·	·
Cc1ccc(C(C#N)c2ccc3c(C(F)(F)F)cc(C(F)(F)F)nc3n2)cc1 (stereo unspecified)	28	20	24*	75	62
COc1ccc(-c2nc3c(Br)c(N)c(Br)cc3o2)cc1	62	58	29*	80	60
Cn1c(=O)c2c(ncn2CC(=O)N/N=C/c2ccc(Br)s2)n(C)c1=O	92	81	·	·	·
COCCOC(=O)c1[nH]c2c(c1C)C(=O)CC(c1ccc(F)cc1)C2 (stereo unspecified)	28	27	25*	86	59
Cc1cccc(N/C(N)=N/c2nc(C(F)(F)F)cc(=O)[nH]2)c1C	53	28	·	·	·
Cc1cccc(C)c1NC(=O)CSc1nnc(CCCCCNC(=O)OC(C)(C)C)o1	95	101	81	95	89
O=C(Nc1cc(Oc2ccccc2)cc([N+](=O)[O-])c1)C12CC3CC(C1)CC(n1cnc(Cl)n1)(C3)C2	62	45	·	·	·
Cc1ccc(-c2nn(C)c(=O)c3ccccc23)cc1CO	93	99	·	·	·
COc1ccc(CCNC(=O)Cn2nc([N+](=O)[O-])c(Br)c2C)cc1OC	102	91	·	·	·
CC1CCCCC1n1c(=S)[nH]c2ccccc2c1=O (stereo unspecified)	82	87	18*	82	82
CCOC(=O)CN1C(=O)S/C(=C/C=C/c2ccc(N(C)C)cc2)C1=O	85	92	·	·	·
CN1C(=O)/C(=C/c2cc(N=Nc3ccccc3)ccc2O)SC1=S	70	60	·	·	·
Oc1ccccc1/C=N/Nc1nccnc1Cl	9	6	43	32*	59
O=C1CCCC2=C1C(c1ccco1)Nc1ccc(C(=O)c3ccccc3)cc1N2 (stereo unspecified)	31	29	13*	84	68
CC(C)=NOc1nc(N(C)C)nc(N(C)C)n1	82	98	·	·	·
CC1(c2ccccc2)CC(C)(C)N2C(=O)C3(C(C#N)=C(N)Oc4cc(O)ccc43)c3cccc1c32 (stereo unspecified)	1.4*	1.5*	80	101	13*
Cn1c(=O)cc(SCC(=O)NCC2COc3ccccc3O2)c2ccccc21 (stereo unspecified)	93	99	83	40*	102
SMILES	bCat KO growth	HCT116 PTEN-null	H69AR growth 86K	Lung fibro prol	HUVEC prolif 384
O=C(CSc1nnc(-c2ccc(F)cc2)c2ccccc12)Nc1ccccc1	80	75	·	·	·
COc1ccc(/C(N)=N/OC(=O)c2ccc(C)c([N+](=O)[O-])c2)cc1OC	99	107	24*	96	84
O=C/C(=C\Nc1ccc(Cl)cn1)c1nc2ccccc2o1	90	87	93	105	80
COc1ccccc1NS(=O)(=O)c1cccc(NC(=O)Nc2cccc(Cl)c2)c1	3.9*	6	·	·	·
CCOc1cccc2sc(NC(=O)c3ccc(Br)s3)nc12	58	59	30*	97	86
FC(F)(F)c1ccc(Oc2ccc3cc(Br)ccc3c2)nc1	98	92	·	·	·
COc1ccc(CNC(=O)C(C#N)c2nc3ccccc3nc2N2CCN(C)CC2)cc1 (stereo unspecified)	36	45	34*	93	4.2*
Nc1nsc2ccccc12	4.7*	4	·	·	·
CCc1c(C)nc2ncnn2c1N1CCC(C(=O)Nc2ccc(C)cc2)CC1	68	74	35*	100	101
CCOC(=O)Cc1c(C)nc2c(-c3cccc(Br)c3)c[nH]n2c1=O	13	12	28*	63	4.7*
CCn1c(SCC(=O)N/N=C/c2c[nH]c3ccccc23)nnc1-c1ccc(C(C)(C)C)cc1	82	74	·	·	·
CCOc1cc(N2CCOCC2)c(OCC)cc1NC(=O)COC(=O)c1cc(C)oc1C	41	39	38*	95	93
Cc1nn(-c2ccc(F)cc2)c(C)c1NS(=O)(=O)c1ccc2ccccc2c1	62	52	36*	96	77
Cc1c(-c2ccccc2)nc2ccccc2c1C(=O)NCc1cccs1	71	63	·	·	·
CCCOC(=O)c1ccc(Nc2nc(C)cc(=O)[nH]2)cc1	94	94	17*	106	94
CC(=O)c1c(C)[nH]c(C(=O)OCC(=O)Nc2ccc(Cl)cc2[N+](=O)[O-])c1C	28	18	·	·	·
C=CCn1c(SCC(=O)c2[nH]c(C)c(C(=O)OC)c2C)nc2scc(-c3ccc(OC)c(OC)c3)c2c1=O	4.1*	2.5*	·	·	·
COc1ccc(/C=C(\C#N)C(=O)OCC(=O)NCc2ccc(Cl)cc2)cc1	105	101	·	·	·
CCSc1nnc(C)c(=O)n1COC(=O)c1ccc(S(=O)(=O)N2CCCC2)cc1	90	99	·	·	·
COc1ccc(C)cc1NC(=O)c1ccccc1NS(=O)(=O)c1cccc2cccnc12	105	101	·	·	·
Cn1c(=O)c(C(=O)Nc2ccccn2)c(O)c2ccccc21	15	12	19*	55	103
Cc1cnc(NC(=O)c2c(O)c3cccc4c3n(c2=O)CCC4)s1	80	84	5.7*	97	89
COc1cccc(NC(=O)COC(=O)c2c3c(nc4ccccc24)CCC(C)C3)c1 (stereo unspecified)	1.7*	1.4*	23*	88	31
CC1=CC(C)(C)N(C(=O)c2ccccc2)c2ccc(C)cc21	81	88	86	96	103
Cc1nc(Nc2ccc(F)cc2)[nH]c(=O)c1CCC(C)C	62	49	6.7*	·	75
COc1ccc2c(c1)sc1nc(-c3ccccc3)cn12	12	12	20*	94	47
Cc1cccc(NC(=O)CCNC(=O)c2ccco2)c1	92	99	·	·	·
CC(=O)c1c(N2CCN(Cc3ccccc3)CC2)[nH]c(-c2ccccc2)nc1=S	93	91	4.6*	93	77
